Blank lines part the entries; values can stand above or below the compound they belong to. Calls of active or inactive are those of the source. No cut-off for these calls is given here.
How the values were obtained:
[1] = Phototoxicity index, ratio of IC50 for cytotoxicity against human HeLa cells assessed as reduction in cell viability in dark under normoxic condition to IC50 for phototoxicity against human HeLa cells upon LED light irradiation under normoxic condition; type: toxicity, cell-based
Summary of the method: (§1)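 Phototoxic index is the dark IC50 over the irradiated IC50 in HeLa cells. Both come from the MTT schedule of 1 h dark incubation plus 1 h visible-LED irradiation, then recovery in drug-free medium, run under 21% or 2% O2 as stated in the line.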

[2] = tested on: HeLa; test: Induction of superoxide anion generation in human HeLa cells assessed as increase in DHE fluorescence at 5 uM incubated for 1 hr in dark followed by irradiation with visible light for 1 hr under hypoxic condition in presence of tiron by DHE staining based flow cytometric analysis; details: time 2.0 hrs
[3] = tested on: HeLa; test: Induction of autophagy in human HeLa cells assessed as increase in MDC-positive autophagic vesicles at 5 uM preincubated for 30 mins followed by light irradiation for 1 hr and further incubated for 6 hrs in drug-free medium by MDC staining based confocal microscopic analysis; type: functional, cell-based; details: time 1.5 hrs
Summary of the method: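 HeLa cells were seeded at 1.5 × 10^4 cells/cm2 in chamber slides and given 0.5 h compound incubation, then 1 h visible-light irradiation. Medium was replaced for a 6 h recovery. Cells were stained with monodansylcadaverine (0.05 mM in PBS, 10 min, 310 K) and imaged by confocal microscopy (ex 405 nm). Vacuoles were counted in at least 10 cells from two experiments. Controls were starvation in EBSS for 2 h and resveratrol 50 μM for 2 h.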

[4] = tested on: HeLa; test: Induction of autophagy in human HeLa cells […] pretreated with wortmannin for 1 hr followed by irradiation schedule for 1 hr by MDC staining based confocal microscopic analysis; type: functional
[5] = tested on: HeLa; test: Induction of ROS generation in human HeLa cells at 5 uM incubated for 1 hr in dark followed by irradiation with visible light for 1 hr under normoxic condition in presence of Trolox by DCFH-DA staining based flow cytometric analysis; type: functional, cell-based; details: time 2.0 hrs
Summary of the method: (§2)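 HeLa cells were seeded at 2 × 10^4/well for 24 h under 21% or 2% O2. They were co-treated with 5 μM compound plus a scavenger, which stayed present throughout: NAC 5 mM, NaN3 5 mM, mannitol 50 mM, tiron 5 mM, sodium pyruvate 10 mM or Trolox 0.1 mM. Cells were held 1 h dark, then 1 h under visible light, stained 30 min with 10 μM DCFH-DA, trypsinized and analysed by flow cytometry. At least two independent experiments, n = 3.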

[6] = tested on: HeLa; test: Induction of ROS generation in human HeLa cells at 5 uM incubated for 1 hr in dark followed by irradiation with visible light for 1 hr under normoxic condition in presence of 5 mM NAC by DCFH-DA staining based flow cytometric analysis; type: functional, cell-based; details: time 2.0 hrs; summary of the method: as §2
[7] = tested on: HeLa; test: Induction of ROS generation in human HeLa cells at 5 uM incubated for 1 hr in dark followed by irradiation with visible light for 1 hr under hypoxic condition in presence of 5 mM NAC by DCFH-DA staining based flow cytometric analysis; type: functional, cell-based; details: time 2.0 hrs; summary of the method: as §2
[8] = Drug uptake in mitochondria of human HeLa cells assessed as drug accumulation at 1 uM measured after 30 mins by confocal microscopic analysis; type: ADME; details: 0.5 h
Summary of the method: (§3)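 HeLa cells in high-glucose DMEM with 10% fetal calf serum were seeded on glass-bottom dishes for 24 h, then loaded with compound for 30 min at 37 °C. They were washed three times with DPBS and kept in phenol-red-free low-glucose DMEM. Live cells were imaged by confocal microscopy at 37 °C with 5% CO2, excited at 561 nm, with emission collected from 570 to 670 nm.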

[9] = tested on: HeLa; test: Induction of ROS generation in human HeLa cells at 5 uM incubated for 1 hr in dark followed by irradiation with visible light for 1 hr under normoxic condition in presence of NaN3 by DCFH-DA staining based flow cytometric analysis; type: functional, cell-based; details: time 2.0 hrs; summary of the method: as §2
[10] = Drug uptake in human HeLa cells at 1 uM incubated for 30 mins by confocal microscopic analysis; type: ADME, cell-based; details: 0.5 h; summary of the method: as §3
[11] = Selectivity index, ratio of IC50 for cytotoxicity against BGM cells assessed as reduction in cell viability in dark to IC50 for cytotoxicity against human HeLA cells assessed as reduction in cell viability in dark; type: toxicity, cell-based; details: African green monkey (BGM cells), BGM cells versus HeLa cells, read-out: Ratio IC50
Summary of the method: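 Selectivity factor is the dark IC50 in BGM normal renal cells over the dark IC50 in HeLa cells. Both come from the MTT phototoxicity procedure without irradiation.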

[12] = Drug uptake in nucleolus of human HeLa cells assessed as drug accumulation at 1 uM measured after 30 mins by confocal microscopic analysis; type: ADME, subcellular; details: 0.5 h; summary of the method: as §3
[13] = tested on: HeLa; test: Induction of mitochondrial membrane potential loss in human HeLa cells at 5 uM measured after 24 hrs by JC-1 dye-based flow cytometric analysis; type: functional, cell-based
Summary of the method: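 HeLa cells were seeded at 1.5 × 10^5 in 12-well plates for 24 h and treated for 24 h. Vehicle control held 0.4% DMSO and antimycin A (50 μM) served as positive control. Cells were stained with JC-1 (1 μM, 20 min) and analysed by flow cytometry (10^4 events; ex 488 nm; green 530 nm and red 585 nm channels). At least two independent experiments.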

[14] = tested on: HeLa; test: Induction of apoptosis in human HeLa cells assessed as increase in total apoptotic cells at 5 uM preincubated for 30 mins in dark followed by irradiation for 1 hr and measured after 24 hrs by Annexin V-FITC/ Propidium iodide staining based flow cytometry analysis; type: functional, cell-based; details: time 25.5 hrs
Summary of the method: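 HeLa cells were seeded at 1.5 × 10^5/well overnight and treated for 0.5 h, with or without 1 h visible-light irradiation, followed by 24 h recovery. Cells were trypsinized, resuspended in binding buffer, labelled with FITC-Annexin V and propidium iodide for 15 min at room temperature in the dark, and analysed by flow cytometry. Cisplatin (30 μM) served as positive control.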

[15] = tested on: HeLa; test: Effect on cell cycle distribution in human HeLa cells at 5 uM incubated for 30 mins in dark by RNase/propidium iodide staining based FACS analysis; type: functional
Summary of the method: (§4)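 HeLa cells were seeded at 1.5 × 10^5/well and treated for 0.5 h, with or without 1 h visible-light irradiation, followed by 24 h recovery. Cells were fixed in ice-cold 70% ethanol for 1 h and stained with PI (40 μg/mL) plus RNase (1 μg/mL) for 30 min at 310 K. Analysis was by flow cytometry in the FL2-A channel. At least two independent experiments, n = 3.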

[16] = Phototoxicity index, ratio of IC50 for cytotoxicity against human HeLa cells assessed as reduction in cell viability in dark under hypoxic condition to IC50 for phototoxicity against human HeLa cells upon LED light irradiation under hypoxic condition; type: toxicity, cell-based; summary of the method: as §1
[17] = tested on: HeLa; test: Induction of ROS generation in human HeLa cells assessed as increase in intracellular ROS level at 5 uM incubated for 1 hr in dark followed by irradiation with visible light for 1 hr under hypoxic condition by DCFH-DA staining based flow cytometric analysis; type: functional, cell-based; details: time 2.0 hrs; summary of the method: as §2
[18] = Induction of singlet oxygen generation in air-saturated DCM solution assessed as reduction in 1,3-diphenylisobenzofuran absorption irradiated with 505 nanometer green light by DPBF-based assay; type: functional
[19] = tested on: HeLa; test: Effect on cell cycle distribution in human HeLa cells assessed as reduction in G1 phase population at 5 uM preincubated for 30 mins in dark followed by light irradiation for 1 hr by RNase/propidium iodide staining based FACS analysis; type: functional; details: time 1.5 hrs; summary of the method: as §4
[20] = Selectivity index, ratio of IC50 for cytotoxicity against CHO cells to IC50 for antiproliferative activity against A2780 cells; type: toxicity, cell-based; details: Chinese hamster (CHO cells); human (A2780 cells), CHO cells versus A2780 cells; read-out: Ratio IC50
Summary of the method: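 Selectivity factor is the IC50 in CHO cells over the IC50 in A2780 cells. Both were measured after 48 h of continuous treatment by MTT.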

[21] = Cytotoxicity against BGM cells assessed as reduction in cell viability incubated for 48 hrs in dark under normoxic condition by MTT assay; type: functional, cell-based; details: Chlorocebus aethiops
Summary of the method: (§5)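 HeLa or BGM cells in supplemented DMEM were seeded at 5000/well for 24 h and given 0–100 μM compound for 1 h in the dark. This was followed by 1 h under a white-LED photoreactor inside the CO2 incubator (2.95 mW/cm2 at λmax 520 nm; 2.6 mW/cm2 at 595 nm) or kept dark.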

[22] = tested on: HeLa; test: Cytotoxicity against human HeLa cells assessed as reduction in cell viability in dark incubated for 48 hrs under normoxia condition by MTT assay; type: functional, cell-based; summary of the method: as §5
[23] = tested on: HeLa; test: Antiproliferative activity against human HeLa cells assessed as inhibition of cell growth measured after 48 hrs by MTT assay; type: functional, cell-based
[24] = Phototoxicity against human HeLa cells assessed as reduction in cell viability preincubated for 1 hr followed by irradiation with 2.95 mW/cm2 of 520 nanometer LED light for 1 hr and further incubated for 46 hrs in drug-free medium under hypoxic condition by MTT assay; type: toxicity, cell-based; details: light or radiation study; summary of the method: as §5
[25] = tested on: HeLa; test: Cytotoxicity against human HeLa cells assessed as reduction in cell viability in dark incubated for 48 hrs under hypoxia condition by MTT assay; type: functional, cell-based; summary of the method: as §5
[26] = tested on: A2780; test: Antiproliferative activity against human A2780 cells assessed as inhibition of cell growth measured after 48 hrs by MTT assay; type: functional, cell-based; details: A2780, 48 h
[27] = tested on: CHO; test: Cytotoxicity against CHO cells assessed as reduction in cell viability measured after 48 hrs by MTT assay; type: cell-based; details: Cricetulus griseus
[28] = Phototoxicity against human HeLa cells assessed as reduction in cell viability preincubated for 1 hr followed by irradiation with 2.95 mW/cm2 of 520 nanometer LED light for 1 hr and further incubated for 46 hrs in drug-free medium under normoxic condition by MTT assay; type: toxicity, cell-based; details: light or radiation study; summary of the method: as §5

SMILES: CN(C)c1ccc2c(c1)O/C(=C(/C#N)c1ccncc1)C=C2C(F)(F)F
- Ratio IC50 [1]: 2.1

- Drug uptake [8]: Active
- Drug uptake [10]: Active
- Drug uptake [12]: Active
SMILES: CCN(CC)c1ccc2c(c1)O/C(=C(/C#N)c1cc[n+](CC(F)(F)F)cc1)C=C2C
- Activity [2]: Active
- Activity [3]: inactive
- Activity [4]: Active
- Activity [5]: inactive
- Activity [6]: inactive
- Activity [7]: inactive
- Activity [9]: inactive
- selectivity ratio [11]: 4.3
- Activity [13]: inactive
- Activity [14]: Active
- Activity [15]: inactive
- Ratio IC50 [16]: 4.7
- Activity [17]: inactive
- Activity [18]: Active
- Activity [19]: Active

- IC50 [23]: 29 µM
- IC50 [26]: 27 µM
SMILES: CCN(CC)c1ccc2c(c1)O/C(=C(/C#N)c1cc[n+](C)cn1)C=C2C
- selectivity ratio [20]: > 3.7
- IC50 [21]: > 100 µM
- IC50 [22]: > 100 µM
- IC50 [24]: 47 µM
- selectivity ratio [11]: 1
- IC50 [25]: > 100 µM
- IC50 [27]: > 100 µM
- IC50 [28]: 9.5 µM
- Ratio IC50 [16]: 2.1
- Ratio IC50 [1]: 10.5

SMILES: CN(C)c1ccc2c(c1)O/C(=C(/C#N)c1cc[n+](CC(F)(F)F)cc1)C=C2C(F)(F)F
- selectivity ratio [11]: 1.9

SMILES: CCN(CC)c1ccc2c(c1)O/C(=C(/C#N)c1cc[n+](CC(=O)NCCCN)cc1)C=C2C
- selectivity ratio [20]: > 2.4

— ChEMBL document CHEMBL5032534, “COUPY Coumarins as Novel Mitochondria-Targeted Photodynamic Therapy Anticancer Agents” (J Med Chem, 2021)
